Data set [1] concerns the target T1, Nuclear receptor subfamily 1 group I member 2 (Homo sapiens, UniProt O75469).
T1 sequence (O75469 whole entry): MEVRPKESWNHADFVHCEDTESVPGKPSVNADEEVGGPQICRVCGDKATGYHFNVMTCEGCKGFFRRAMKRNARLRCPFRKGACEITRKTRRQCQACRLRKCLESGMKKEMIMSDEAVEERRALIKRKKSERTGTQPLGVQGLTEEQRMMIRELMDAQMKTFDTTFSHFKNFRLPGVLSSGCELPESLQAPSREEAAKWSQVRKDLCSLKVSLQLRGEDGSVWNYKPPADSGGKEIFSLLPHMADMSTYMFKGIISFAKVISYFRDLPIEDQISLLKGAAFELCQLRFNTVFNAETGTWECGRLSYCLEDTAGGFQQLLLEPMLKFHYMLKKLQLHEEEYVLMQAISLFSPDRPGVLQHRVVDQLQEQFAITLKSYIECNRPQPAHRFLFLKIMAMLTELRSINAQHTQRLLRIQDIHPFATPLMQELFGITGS
As to the kind of experiment: Antagonist activity at human PXR transfected in human HepG2 cells co-transfected with pSG5-RXR/pCMV-beta-galactosidase/p(CYP3A4)-TK-Luc assessed as inhibition of rifaximin-induced transactivation after 18 hrs by luciferase reporter gene assay. It is filed as cell-based. Conditions: for inhibition (INH): human, hepg2, 18 h. An outline of the steps:
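PXR/RXR/β-gal/PXRE-luciferase-transfected HepG2 cells, 24 h post-transfection, co-treated 18 h with 10 µM rifaximin and compound at 10, 25 and 50 µM. β-galactosidase-normalised luciferase signal used to fit concentration-response curves for IC50.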

The target of data set [2] is T1, Nuclear receptor subfamily 1 group I member 2. As to the kind of experiment: Antagonist activity at PXR in human HepG2 cells assessed as inhibition of rifaximin-induced CYP3A4 mRNA expression at 50 uM after 18 hrs by real time-PCR analysis. It counts as cell-based. Conditions: hepg2, 18 h. An outline of the steps: (§1)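 HepG2 seeded 5x10^5 cells/well, grown to about 70% confluence, serum-starved 24 h, then treated 18 h with rifaximin 10 µM alone or with compound at 50 µM. PXR and CYP3A4 mRNA by real-time PCR in triplicate (40 cycles), normalised to GAPDH, 2^-ΔΔCt relative to untreated cells; mean of two experiments.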

For data set [3], the system named is HepG2. Description: Downregulation of PXR mRNA expression in rifaximin-treated human HepG2 cells at 50 uM after 18 hrs by real time-PCR analysis. It is filed as functional, cell-based. An outline of the steps:
as §1

In data set [4] the target is T1, Nuclear receptor subfamily 1 group I member 2. Description: Antagonist activity at human PXR transfected in human HepG2 cells co-transfected with pSG5-RXR/pCMV-beta-galactosidase/p(CYP3A4)-TK-Luc assessed as inhibition of rifaximin-induced transactivation at 50 uM after 18 hrs by luciferase reporter gene assay. It counts as cell-based. Conditions: hepg2, 18 h. An outline of the steps:
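HepG2 transiently transfected with hPXR, RXR, β-galactosidase and PXRE-luciferase vectors; 24 h later exposed 18 h to rifaximin 10 µM plus compound at 50 µM. Luciferase in lysate measured and divided by β-galactosidase activity to correct for transfection efficiency.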

For data set [5] the target is unchanged. Description: Agonist activity at human PXR transfected in human HepG2 cells co-transfected with pSG5-RXR/pCMV-beta-galactosidase/p(CYP3A4)-TK-Luc at 10 uM after 18 hrs by luciferase reporter gene assay. It counts as cell-based. Conditions: hepg2, 18 h. An outline of the steps:
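HepG2 seeded 5x10^4 cells/well in MEM/10% FBS, transfected (Fugene HD) with pSG5hPXR, pSG5-RXR, pCMV-β-galactosidase and PXRE luciferase reporter. At 24 h post-transfection, treated 18 h with compounds at 10 µM; rifaximin and solomonsterol A (10 µM) as reference agonists. Lysate luciferase read, normalised to β-galactosidase activity.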

Data set [6] has the same target. Description: Antagonist activity at human PXR transfected in African green monkey CV1 cells assessed as inhibition of SR12813-induced transactivation after 24 hrs by luciferase reporter gene assay. It counts as cell-based, CV-1.
For data set [7], the system named is HepG2. Description: Cytotoxicity against human HepG2 cells transfected with pSG5-PXR/pSG5-RXR/pCMV-beta-galactosidase/p(CYP3A4)-TK-Luc at 50 uM. It is filed as ADME, cell-based. Conditions: hepg2, 50 µM. An outline of the steps: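 Transfected HepG2 cells given rifaximin 10 µM plus compound at 50 µM for 18 h; cytotoxicity judged by morphological analysis.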

In data set [8] the target is T1, Nuclear receptor subfamily 1 group I member 2. Description: Antagonist activity at PXR (unknown origin) transfected in human HepG2 cells assessed as inhibition of rifampicin-induced reporter gene transcription. It counts as cell-based.

Each structure is given as a SMILES string. The source made the active and inactive calls. The rule behind the calls is not given here.

As for `Cc1c(-c2ccc(O)c(O)c2)[nH]c2ccc(OCCCO)cc12`, in data set [1], the IC50 was 14 µM. The “inhibition (INH)” value in data set [1] is listed as “Dose-dependent effect”; in data set [2] it was “Active”; in data set [4] it was “Active”. In addition, in the data set with HepG2 [3], the result was Active. The Activity result in data set [5] is “Not Active”.
Regarding `O=c1oc2cc(O)ccc2c2oc3cc(O)ccc3c12` [COUMESTROL], in data set [6], the half-maximal inhibitory concentration (IC50) is 12 µM.
As to `C[C@H](CCCOS(=O)(=O)[O-])[C@H]1CC[C@H]2[C@@H]3CC[C@H]4C[C@H](OS(=O)(=O)[O-])[C@@H](OS(=O)(=O)[O-])C[C@]4(C)[C@H]3CC[C@]12C.[Na+].[Na+].[Na+]` [SOLOMONSTEROL A], the outcome in data set [5] was Active.
Consider `Cc1c(-c2ccc(OS(=O)(=O)[O-])c(OS(=O)(=O)[O-])c2)[nH]c2ccc(OS(=O)(=O)[O-])cc12.[Na+].[Na+].[Na+]`, for which, in data set [4], the “inhibition (INH)” value is listed as “Not Active”. Besides, the Activity entry in data set [5] was “Not Active”.
On to `CO[C@H]1/C=C/O[C@@]2(C)Oc3c(C)c(O)c4c(O)c(c5c(nc6cc(C)ccn65)c4c3C2=O)NC(=O)/C(C)=C\C=C\[C@H](C)[C@H](O)[C@@H](C)[C@@H](O)[C@@H](C)[C@H](OC(C)=O)[C@@H]1C` [RIFAXIMIN], for which the outcome in data set [5] was Active.
For `Cc1c(-c2ccc(O)cc2)[nH]c2ccc(OCCCO)cc12`, in data set [4], the “inhibition (INH)” value is “Active”. In data set [5], the Activity entry is “Not Active”.
On to `Cc1c(-c2ccc(O)cc2)[nH]c2ccc(O)cc12`, for which, in data set [4], the “inhibition (INH)” value was “Active”. Besides, the Activity entry in data set [5] is given as “Not Active”.
Taken in the same sequence, the figures for `Cc1c(-c2ccc(OS(=O)(=O)[O-])cc2)[nH]c2ccc(OCCCOS(=O)(=O)[O-])cc12.[Na+].[Na+]` were “Not Active” and “Not Active”.
With `COc1ccc2[nH]c(-c3ccc(OC)c(OC)c3)c(C)c2c1`, the “inhibition (INH)” value in data set [4] is recorded as “Active”. For the same compound, the Activity entry with HepG2 [7] is “Non-toxic”.
Turning to `Cc1c(-c2ccc(OS(=O)(=O)[O-])cc2)[nH]c2ccc(OCCOS(=O)(=O)[O-])cc12.[Na+].[Na+]`, in data set [4], the “inhibition (INH)” value was “Not Active”. Besides, in data set [5], the Activity result is “Not Active”.
With `Cc1c(-c2ccc(O)c(O)c2)[nH]c2ccc(O)cc12`, the IC50 in data set [1] amounted to 11 µM. In addition, the “inhibition (INH)” value is “Dose-dependent effect” in data set [1], “Active” in data set [2] and “Active” in data set [4]. The result with HepG2 [3] was Active. Besides, the Activity result in data set [5] is “Not Active”.
Regarding `Cc1c(-c2ccc(O)c(O)c2)n(C)c2ccc(O)cc12`, in data set [4], the “inhibition (INH)” value is listed as “Active”. Moreover, the Activity result in the data set on HepG2 [7] was “Toxic”.
As for `Cc1c(-c2ccc(O)c(O)c2)[nH]c2ccc(OCCO)cc12`, in data set [4], the “inhibition (INH)” value is listed as “Active”. Also, the Activity entry in data set [5] is reported as “Not Active”.
Consider `Cc1c(-c2ccc(OS(=O)(=O)[O-])cc2)[nH]c2ccc(OS(=O)(=O)[O-])cc12.[Na+].[Na+]`, for which the “inhibition (INH)” value in data set [4] was “Not Active”. Also, the Activity entry in data set [5] was “Not Active”.
For `Cc1c(-c2ccc(O)c(O)c2)n(Cc2ccccc2)c2ccc(O)cc12`, the “inhibition (INH)” value in data set [4] is reported as “Active”. Moreover, the Activity entry with HepG2 [7] is on record as “Toxic”.
For the compound `Cc1c(-c2ccc(O)cc2)[nH]c2ccc(OCCO)cc12`, the “inhibition (INH)” value in data set [4] is “Active”. Besides, the Activity entry in data set [5] is “Not Active”.
`COc1ccc2c(c1)c(C)c(-c1ccc(OC)c(OC)c1)n2C`: the “inhibition (INH)” value in data set [4] is “Active”. Besides, the Activity entry in the data set on HepG2 [7] is given as “Toxic”.
Consider `Cc1c(-c2ccc(OS(=O)(=O)[O-])c(OS(=O)(=O)[O-])c2)[nH]c2ccc(OCCCOS(=O)(=O)[O-])cc12.[Na+].[Na+].[Na+]`, for which, in data set [4], the “inhibition (INH)” value was “Not Active”. Besides, the Activity result in data set [5] is “Not Active”.
In the case of `CCCn1c(-c2ccc(O)c(O)c2)c(C)c2cc(O)ccc21`, the “inhibition (INH)” value in data set [4] is “Active”. Also, the Activity result with HepG2 [7] is reported as “Toxic”.
As for `Cc1ccc(SC(=O)c2c(C)noc2-c2cc(C)on2)cc1`, the IC50 in data set [8] was found to be 0.85 µM.

For the origin of these results see ChEMBL document CHEMBL3286263, “Bazedoxifene-scaffold-based mimetics of solomonsterols A and B as novel pregnane X receptor antagonists” (J Med Chem, 2014).
